Test results reported in ChEMBL document CHEMBL1268935, “3-O-arylmethylgalangin, a novel isostere for anti-HCV 1,3-diketoacids (DKAs)” (Bioorg Med Chem, 2010).

Assays:
[1] = Inhibition of HCV recombinant NS5B polymerase using [alpha32p]GTP after 30 mins by scintillation counting; set-up: species or system Hepacivirus hominis
How it was run: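 Recombinant NS5B primer/template-directed transcription in 30 mM Tris–HCl pH 7.2; compounds at various concentrations from 10% DMSO–water stocks, final DMSO 1%; stopped with 33 mM EDTA; products captured on DEAE filters, washed with 5% dibasic sodium phosphate, scintillation counted. IC50 estimated from primary cpm data, triplicate.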

Hepatitis C virus = assay: Antiviral activity against HCV genotype 1 harboring luc-ubi-neo fusion gene infected in human Huh7 cells assessed as inhibition of viral RNA replication after 4 days by luciferase assay; type: functional, organism-based, Hepacivirus hominis; settings: genotype 1, Huh-7, 96 h
How it was run: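 Huh-5-2 cells (Huh-7 carrying a subgenomic genotype 1 HCV replicon with luc-ubi-neo fusion gene) were seeded at 5 × 10³/well in complete DMEM with G418 and held 24 h at 37 °C, 5% CO₂. Medium was refreshed with G418 and compounds added from DMSO stock, then incubated 4 days at 37 °C. Luciferase was read out, and EC₅₀ was taken as 50% inhibition of replicon RNA replication. Interferon α-2b at 10,000 units/well served as reference.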

[2] = Cytotoxicity against human HuH5.2 cells after 3 days by WST-1 assay; type: cell-based, Huh-5-2
How it was run: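 Huh-7-derived Huh-5-2 cells carrying subgenomic genotype 1 HCV replicon (luc-ubi-neo); 5 × 10³ cells/well seeded in complete DMEM with G418; serial compound dilutions in DMEM without G418 added 24 h after seeding; proliferation 3 days at 37 °C; cell number by WST-1. CC50 = concentration reducing cell proliferation by 50%.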

[3] = Selectivity index, ratio of CC50 for human HuH5.2 cells to EC50 for HCV genotype 1 harboring luc-ubi-neo fusion gene
How it was run: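 SI is CC₅₀/EC₅₀, both measured in Huh-5-2 replicon cells seeded at 5 × 10³/well. For CC₅₀, serial dilutions in complete DMEM without G418 were added 24 h after seeding, cells grew 3 days at 37 °C, and cell number was read by WST-1. EC₅₀ came from the 4-day replicon luciferase assay run with G418.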

Compound	IC50 [1] [µM]	EC50 (Hepatitis C virus) [µM]	CC50 at 72 h [2] [µM]	Ratio CC50/EC50 [3]
Cc1cccc(COc2c(-c3ccccc3)oc3cc(O)cc(O)c3c2=O)c1	30	28	29	1
COc1ccccc1COc1c(-c2ccccc2)oc2cc(O)cc(O)c2c1=O	> 50	28	53	1.9
COc1ccc(COc2c(-c3ccccc3)oc3cc(O)cc(O)c3c2=O)cc1	29.5	10	57	5.7
N#Cc1cccc(COc2c(-c3ccccc3)oc3cc(O)cc(O)c3c2=O)c1	0.2	36	21	0.6
O=c1c(OCc2ccc(Br)cc2)c(-c2ccccc2)oc2cc(O)cc(O)c12	1.4	12	2	0.2
COc1cccc(COc2c(-c3ccccc3)oc3cc(O)cc(O)c3c2=O)c1	21	22	28	
O=c1c(OCc2ccc([N+](=O)[O-])cc2)c(-c2ccccc2)oc2cc(O)cc(O)c12	> 50	7	40	5.7
O=c1c(OCc2cccc(Cl)c2)c(-c2ccccc2)oc2cc(O)cc(O)c12	0.1	25	46	1.8
O=c1c(OCc2ccccc2Cl)c(-c2ccccc2)oc2cc(O)cc(O)c12	> 50	38	> 100	
O=c1c(OCc2ccc(Cl)cc2)c(-c2ccccc2)oc2cc(O)cc(O)c12	0.3	15	36	2.4
N#CCCCOc1ccccc1C(=O)/C=C(\O)C(=O)O	0.35			
N#Cc1ccccc1COc1c(-c2ccccc2)oc2cc(O)cc(O)c2c1=O	11	5	> 100	
Cc1ccccc1COc1c(-c2ccccc2)oc2cc(O)cc(O)c2c1=O	7.2	34	55	1.6
O=c1c(OCc2ccccc2[N+](=O)[O-])c(-c2ccccc2)oc2cc(O)cc(O)c12	> 50	12	51	4.3
N#Cc1ccc(COc2c(-c3ccccc3)oc3cc(O)cc(O)c3c2=O)cc1	1.3	10	48	4.8
O=c1c(OCc2cccc([N+](=O)[O-])c2)c(-c2ccccc2)oc2cc(O)cc(O)c12	6.4	5	31	6.2
O=c1c(OCc2cccc(Br)c2)c(-c2ccccc2)oc2cc(O)cc(O)c12	4.6	18	15	0.8
Cc1ccc(COc2c(-c3ccccc3)oc3cc(O)cc(O)c3c2=O)cc1	45.2	14	40	2.9
O=c1c(OCc2ccccc2Br)c(-c2ccccc2)oc2cc(O)cc(O)c12	10.5	9	12	1.3
